Screens: PubChem BioAssay, several laboratories
ROCK2 blocker – ROCK2 (human) kinase inhibition; O75116; purified ROCK2, Kinase-Glo ATP depletion luminescence; inhibition, % at 6 µM; hit rate 0.35% among 60,000;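 active = inhibition above the screen-wide mean inhibition plus 3 SD, cut at about 18% in these data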;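 note: plate controls were DMSO wells for no effect and Y-27632 control wells after no-enzyme background subtraction for full effect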
SF1 activator – activates the human nuclear receptor SF-1; Q13285; CHO-K1 Gal4-SF-1 LBD luciferase reporter; % increase over DMSO SF-1-specific signal; activation, % at 10 µM; hit rate 1.9% among 65,000;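 active = activation above the mean activation of all tested compounds plus 3 SD, cut at about 50% in these data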
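Test system: transient Gal4-SF-1 LBD reporter, CHO-K1; Amount: 4,000 CHO-K1 cells per well; Doses: 10 µM only; Timing: compound exposure 20 h at 37 °C; Signal: luciferase light emission; Read-out basis: percent activation relative to DMSO median and mock-transfected background; Control set: DMSO negative control and −SF1 background wells; Replicates: one test per compound.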
RORA act – activators of human nuclear receptor RORA | P35398 | CHO-K1 Gal4-RORA LBD luciferase reporter, luminescence; percent increase over mock-subtracted basal signal | activation, % at 10 µM | hit rate 1.5% among 65,000 | AID 560;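 active = activation above the mean of all tested compounds plus 3 SD, cut at about 49% in these data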;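 note: 0% = DMSO-treated RORA cells and 100% = added signal equal to DMSO minus mock-transfected cells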
PKA kinase inh – blocks human protein kinase A activity. P17612. PKA Kemptide phosphorylation, Kinase-Glo ATP luminescence. inhibition, % at 6 µM. hit rate 0.1% among 65,000. AID 524;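 active = inhibition above the screen-wide mean inhibition plus 3 SD, cut at about 21% in these data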
MT1-MMP txn act – activates MT1-MMP transcription; HT1080 MT1-MMP promoter luciferase reporter, luminescence, overnight; stronger effect = higher value; AID 750; hit rate 0.16% among 86,000; activation factor at 10 µM;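 active = activation factor of at least 2 for MT1-MMP transcription at 10 µM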
JNK3 inh – JNK3 (human) kinase inhibition; P53779; purified JNK3 kinase activity, HTS; inhibition, % at 8 µM; hit rate 0.61% among 60,000; AID 746; in the data active = inhibition above about 17%;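 note: 0% = DMSO and 100% = reference inhibitor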
Target sequence (P53779 whole entry, looked up): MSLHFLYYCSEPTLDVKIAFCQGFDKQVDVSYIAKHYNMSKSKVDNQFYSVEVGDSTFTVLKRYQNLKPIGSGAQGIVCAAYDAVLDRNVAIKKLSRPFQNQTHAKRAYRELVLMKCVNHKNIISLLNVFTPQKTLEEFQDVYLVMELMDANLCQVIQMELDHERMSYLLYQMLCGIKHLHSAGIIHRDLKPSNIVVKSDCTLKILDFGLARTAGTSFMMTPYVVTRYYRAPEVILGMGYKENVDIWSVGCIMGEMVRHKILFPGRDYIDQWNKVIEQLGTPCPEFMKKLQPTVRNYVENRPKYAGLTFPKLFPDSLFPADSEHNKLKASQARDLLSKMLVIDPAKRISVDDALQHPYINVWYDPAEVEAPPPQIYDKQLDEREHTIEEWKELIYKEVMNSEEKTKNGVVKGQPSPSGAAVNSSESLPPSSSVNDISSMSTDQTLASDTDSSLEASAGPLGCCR
Active calls of the source: *. Rows were chosen to be rich in hits. Some 2.5% of all compounds tested hit in one or more screens of this group.

Results for N#CCCn1cc(/C=N/O)c(-c2ccc(Cl)cc2)n1 ?
MT1-MMP txn act: 1.1

Results for O=C1N(CCCN2C(=O)C3(OCCO3)c3ccccc32)c2ccccc2C12OCCO2 ?
ROCK2 blocker: 2.6; SF1 activator: -14.9; RORA act: 53.2*; PKA kinase inh: 1.4; MT1-MMP txn act: 1.1; JNK3 inh: 2.5

What do the screens show for `CC1=CC(C)C2(CO)COC(c3ccccc3O)C1C2C` (stereo not given)?
MT1-MMP txn act: 1.1

Results for Cc1ccc(-c2cc(C(=O)NCc3ccco3)no2)cc1 ?
ROCK2 blocker: 3.6; SF1 activator: 47.8; RORA act: 32.2; PKA kinase inh: 7.4; MT1-MMP txn act: 1.2; JNK3 inh: -1.1

How did CCc1nnc(NC(=O)CSc2nc3c(cc2C#N)CCC3)s1 do in these assays?
ROCK2 blocker: 6.9; SF1 activator: 75.3*; RORA act: 7.1; PKA kinase inh: 9.4; MT1-MMP txn act: 0.8; JNK3 inh: 6.8

What do the screens show for `O=C(c1ccccc1)c1ccc2nc[nH]c2c1`?
ROCK2 blocker: 32.9*; SF1 activator: 24.0; RORA act: 14.5; PKA kinase inh: 13.9; MT1-MMP txn act: 1.5; JNK3 inh: 1.9

Results for CN(C)c1cccc(C(=O)Nc2cccc(F)c2)c1 ?
ROCK2 blocker: 4.9; SF1 activator: 58.2*; RORA act: 46.0; PKA kinase inh: 7.9; MT1-MMP txn act: 1.2; JNK3 inh: -11.0

How did CCN(CC)C(=O)c1sc2nc(-c3ccc(OC)cc3)cn2c1C do in these assays?
ROCK2 blocker: -0.8; SF1 activator: 80.0*; RORA act: 98.2*; PKA kinase inh: 5.0; MT1-MMP txn act: 1.5; JNK3 inh: 2.5

What do the screens show for `COc1cc(NC(=O)NCc2ccncc2)cc(OC)c1OC`?
ROCK2 blocker: 1.4; SF1 activator: 9.6; RORA act: -5.3; PKA kinase inh: 8.9; MT1-MMP txn act: 0.9; JNK3 inh: -1.8

What do the screens show for `O=C1C(C=NCc2cccnc2)=C(O)c2ccccc21`?
ROCK2 blocker: -0.6; SF1 activator: 45.1; RORA act: 53.0*; PKA kinase inh: -2.0; MT1-MMP txn act: 0.9; JNK3 inh: 28.4*

Results for O=C(c1cccs1)N1CCn2c1nc1ccccc12 ?
ROCK2 blocker: -11.9; SF1 activator: 53.2*; RORA act: 36.8; PKA kinase inh: -2.1; MT1-MMP txn act: 1.5; JNK3 inh: 1.2

What do the screens show for `c1ccc(-c2cc(N3CCCCC3)ncn2)cc1`?
ROCK2 blocker: 6.4; SF1 activator: 55.6*; RORA act: 33.9; PKA kinase inh: 7.4; MT1-MMP txn act: 1.5; JNK3 inh: 6.8

What do the screens show for `CCOC(=O)c1ccc(NC(=O)C2CCCO2)cc1` (stereo not given)?
ROCK2 blocker: 1.1; SF1 activator: 64.3*; RORA act: 11.6; PKA kinase inh: -1.0; MT1-MMP txn act: 1.5; JNK3 inh: -0.1

What do the screens show for `CCSc1nnc(-c2ccc(Cl)cc2Cl)o1`?
ROCK2 blocker: 5.9; SF1 activator: 54.5*; RORA act: 40.1; PKA kinase inh: 10.3; MT1-MMP txn act: 1.1; JNK3 inh: -7.6

Results for CS(=O)(=O)NCCSc1nnnn1-c1ccccc1 ?
ROCK2 blocker: -0.3; SF1 activator: -10.6; RORA act: -7.3; PKA kinase inh: -1.1; MT1-MMP txn act: 1.1; JNK3 inh: 0.3

Results for CCSc1nnc(-c2ccc(OC)cc2)o1 ?
ROCK2 blocker: 3.7; SF1 activator: 24.4; RORA act: 89.7*; PKA kinase inh: -2.2; MT1-MMP txn act: 1.1; JNK3 inh: 1.8

What do the screens show for `CCCc1nn(C)c2c1C(c1ccncc1)C(C#N)=C(N)O2` (stereo not given)?
ROCK2 blocker: -1.2; SF1 activator: -4.6; RORA act: 14.7; PKA kinase inh: 11.6; MT1-MMP txn act: 1.1; JNK3 inh: 8.0

Results for COc1cc(CN/C(C)=C(\C#N)C(N)=O)cc(OC)c1OC ?
ROCK2 blocker: 9.2; SF1 activator: 5.0; RORA act: 15.1; PKA kinase inh: 8.1; MT1-MMP txn act: 1; JNK3 inh: 63.0*

Results for COC(CN1C(=O)C(O)=C(C(C)=O)C1c1ccccn1)OC (stereo not given) ?
MT1-MMP txn act: 1.1

How did CCOc1cccc(C(=O)NC2CCCCC2)c1 do in these assays?
ROCK2 blocker: 6.3; SF1 activator: 52.0*; RORA act: 31.0; PKA kinase inh: 8.3; MT1-MMP txn act: 1.4; JNK3 inh: 1.9

How did Cc1cc(C(=O)CSc2nc3ccccc3o2)c(C)n1C1CC1 do in these assays?
ROCK2 blocker: 6.1; SF1 activator: 61.0*; RORA act: 81.6*; PKA kinase inh: 11.2; MT1-MMP txn act: 1.4; JNK3 inh: -0.4

What do the screens show for `COc1ccc2oc(=O)c(-c3nnc(NCc4ccco4)s3)cc2c1`?
ROCK2 blocker: 5.6; SF1 activator: 80.8*; RORA act: 80.2*; PKA kinase inh: 6.9; MT1-MMP txn act: 1.5; JNK3 inh: 7.4

Results for CC1CCCN(C(=O)CSCC(=O)N=c2sc3ccccc3n2C)C1 (stereo not given) ?
SF1 activator: -5.3; RORA act: -8.2; PKA kinase inh: -3.3

What do the screens show for `COc1cccc(-c2nnc3n2N=C(c2cc(OC)ccc2OC)CS3)c1`?
SF1 activator: 2.0; RORA act: -6.5; PKA kinase inh: 1.3; MT1-MMP txn act: 1.1

How did CC(C)(C)NC(=O)Nc1ccc2nccnc2c1 do in these assays?
ROCK2 blocker: -0.5; SF1 activator: 48.9; RORA act: 89.5*; PKA kinase inh: -1.9; MT1-MMP txn act: 1.3; JNK3 inh: 8.3

What do the screens show for `CC(=O)Nc1ccc(Nc2nc(C)nc3c2oc2ccccc23)cc1`?
ROCK2 blocker: 0.4; SF1 activator: 0.5; RORA act: -3.4; PKA kinase inh: 1.0; MT1-MMP txn act: 1; JNK3 inh: 0.3

Results for CCCC1CCc2c(sc(N)c2C(N)=O)C1 (stereo not given) ?
MT1-MMP txn act: 1.1

What do the screens show for `Cc1sc2nc3n(c(=O)c2c1C)Cc1ccccc1-3`?
ROCK2 blocker: -0.6; SF1 activator: 56.1*; RORA act: 73.2*; PKA kinase inh: 1.9; MT1-MMP txn act: 1.9; JNK3 inh: -5.4

What do the screens show for `Cc1ccccc1CN1CCN(CC(=O)NCc2ccc3c(c2)OCO3)C1=O`?
SF1 activator: 14.1; RORA act: -8.8; PKA kinase inh: 5.6; MT1-MMP txn act: 1

What do the screens show for `CCOc1ccc(OCC)c(NC(=O)CSc2nc3c(c(=O)n(C)c(=O)n3C)n2C)c1`?
ROCK2 blocker: 7.9; SF1 activator: 6.3; RORA act: 4.1; PKA kinase inh: 10.1; MT1-MMP txn act: 1.2; JNK3 inh: 3.7

What do the screens show for `COc1ccc(-c2cn3c(C)c(C(=O)Nc4cc(NC(C)=O)ccc4OC)sc3n2)cc1`?
ROCK2 blocker: -0.4; SF1 activator: 16.5; RORA act: 22.8; PKA kinase inh: -5.1; MT1-MMP txn act: 1.1; JNK3 inh: 3.0

How did COc1cccc(-c2cc(C(=O)Nc3ccccc3SC)no2)c1 do in these assays?
ROCK2 blocker: 2.9; SF1 activator: 47.1; RORA act: 66.1*; PKA kinase inh: 3.7; MT1-MMP txn act: 1.4; JNK3 inh: -3.3

What do the screens show for `CCC(=O)Nc1ccc(NC(=O)c2ccccc2Cl)nc1`?
ROCK2 blocker: 1.1; SF1 activator: 25.1; RORA act: 11.3; PKA kinase inh: 6.2; MT1-MMP txn act: 1.4; JNK3 inh: 4.5
